Test results: ChEMBL document CHEMBL2176869, “Discovery of TAK-875: A Potent, Selective, and Orally Bioavailable GPR40 Agonist” (ACS Med Chem Lett, 2010)
pEC50, pKi: −log10 of the molar value. Active and inactive are the calls of the source. The calls are words filed in the database; no cut-off is given here.

What was measured:
[1] = biological target: Free fatty acid receptor 1 (Rattus norvegicus, UniProt Q8K3T4); test: Displacement of 3-[4-({2',6'-dimethyl-6-[(4-[3H])phenylmethoxy]biphenyl-3-yl}methoxy)phenyl]propanoic acid from rat GPR40 expressed in CHO membranes after 90 mins by liquid scintillation counting in presence of 0.2 % BSA; format: cell membranes, Membrane
[2] = biological target: T1, Free fatty acid receptor 1 (Homo sapiens, UniProt O14842); test: Agonist activity at human GPR40 expressed in CHO cells assessed as calcium influx by FLIPR assay in presence of 0.1 % BSA; format: functional, cell-based
[3] = biological target: T1, Free fatty acid receptor 1; test: Displacement of 3-[4-({2',6'-dimethyl-6-[(4-[3H])phenylmethoxy]biphenyl-3-yl}methoxy)phenyl]propanoic acid from human GPR40 expressed in CHO membranes after 90 mins by liquid scintillation counting in presence of 0.2 % BSA; format: cell membranes
[4] = Terminal half life in fasted dog at 1 mg/kg, po; format: ADME, organism-based, Canis lupus familiaris; parameters: dose 1 mg/kg, route oral; settings: in vivo, read-out: t1/2lambda (converted)
Procedure, shortened: (§1)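 Dogs given 0.5 mg/kg iv or 1 mg/kg po, with plasma PK parameters derived. Cmax and AUC are reported as anhydrous-compound equivalents. Means of n = 4 dogs.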

[5] = biological target: T2, Free fatty acid receptor 4 (Homo sapiens, UniProt Q5NUL3); test: Agonist activity at human GPR120 expressed in CHO cells assessed as calcium influx after 30 mins by FLIPR assay; format: functional, cell-based
T2 sequence (Q5NUL3 whole entry): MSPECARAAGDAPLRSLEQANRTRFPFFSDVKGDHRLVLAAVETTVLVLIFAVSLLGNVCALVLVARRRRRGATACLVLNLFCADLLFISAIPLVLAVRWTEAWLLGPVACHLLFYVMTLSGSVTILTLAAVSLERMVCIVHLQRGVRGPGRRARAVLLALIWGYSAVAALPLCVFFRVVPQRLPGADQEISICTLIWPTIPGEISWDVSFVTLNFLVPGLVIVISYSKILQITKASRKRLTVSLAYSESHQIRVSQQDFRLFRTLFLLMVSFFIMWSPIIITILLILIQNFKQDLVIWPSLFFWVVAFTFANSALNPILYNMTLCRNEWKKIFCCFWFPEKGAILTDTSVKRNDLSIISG

[6] = Volume of distribution at steady state in fasted Crl:CD(SD) rat at 1 mg/kg, iv; format: ADME, organism-based; parameters: dose 1 mg/kg, route intravenous; settings: in vivo, read-out: Vdss
Procedure, shortened: (§2)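 Rats dosed at 1 mg/kg iv or 3 mg/kg po, with plasma sampling for PK parameters. Cmax and AUC are expressed as anhydrous-compound equivalents. Values are means of n = 3 rats.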

[7] = Oral bioavailability in fasted dog at 1 mg/kg; format: ADME, organism-based, Canis lupus familiaris; settings: in vivo; procedure, shortened: as §1
[8] = Tmax in fasted dog at 1 mg/kg, po; format: ADME, organism-based, Canis lupus familiaris; parameters: dose 1 mg/kg, route oral; settings: in vivo; procedure, shortened: as §1
[9] = biological target: T3, Free fatty acid receptor 3 (Homo sapiens, UniProt O14843); test: Agonist activity at human GPR41 expressed in 293 cells assessed as cAMP accumulation after 30 mins by Alphascreen method; format: functional, cell-based, HEK293
T3 sequence (O14843 whole entry): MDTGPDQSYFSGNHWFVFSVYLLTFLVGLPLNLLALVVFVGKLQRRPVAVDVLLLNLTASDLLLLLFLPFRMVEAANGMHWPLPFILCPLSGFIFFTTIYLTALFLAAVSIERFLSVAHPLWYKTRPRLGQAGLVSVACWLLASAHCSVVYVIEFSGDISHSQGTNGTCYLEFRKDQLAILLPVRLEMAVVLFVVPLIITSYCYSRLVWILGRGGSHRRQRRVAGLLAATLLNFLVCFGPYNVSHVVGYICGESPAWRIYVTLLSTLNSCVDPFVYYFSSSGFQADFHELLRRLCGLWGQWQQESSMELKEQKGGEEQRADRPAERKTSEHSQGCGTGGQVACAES

[10] = Cmax in fasted dog at 1 mg/kg, po; format: ADME, organism-based, Canis lupus familiaris; parameters: dose 1 mg/kg, route oral; settings: in vivo; procedure, shortened: as §1
Rattus norvegicus [11] = test: Antidiabetic activity in Wistar fatty rat assessed as augmentation of insulin secretion at 0.3 to 3 mg/kg, po administered 1 hr prior glucose challenge as single dose by OGTT
[12] = Cmax in fasted Crl:CD(SD) rat at 3 mg/kg, po; format: ADME, organism-based; parameters: dose 3 mg/kg, route oral; settings: in vivo; procedure, shortened: as §2
[13] = AUC (0 to 24 hrs) in fasted Crl:CD(SD) rat at 3 mg/kg, po; format: ADME, organism-based; parameters: time < 24 hr, dose 3 mg/kg, route oral; settings: plasma; procedure, shortened: as §2
[14] = Clearance in fasted Crl:CD(SD) rat at 1 mg/kg, iv; format: ADME, organism-based; parameters: dose 1 mg/kg, route intravenous; settings: in vivo; procedure, shortened: as §2
[15] = Terminal half life in fasted Crl:CD(SD) rat at 1 mg/kg, iv; format: ADME, organism-based; parameters: dose 1 mg/kg, route intravenous; settings: in vivo, read-out: t1/2lambda (converted); procedure, shortened: as §2
[16] = Oral bioavailability in fasted Crl:CD(SD) rat at 3 mg/kg; format: ADME, organism-based; settings: in vivo; procedure, shortened: as §2
Rattus norvegicus [17] = test: Antidiabetic activity in po dosed Wistar fatty rat assessed as augmentation of insulin secretion at administered 1 hr prior glucose challenge as single dose by OGTT; format: functional; settings: read-out: MED
Procedure, shortened: (§3)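 Female Wistar fatty rats got a single oral dose of 0.3–3 mg/kg 1 h before a 1 g/kg oral glucose challenge (OGTT). Plasma glucose and insulin were followed over time. Read-outs were incremental AUC0–120 min for glucose and AUCpre–30 min for insulin. Means ± SD, n = 6; compared with vehicle control by one-tailed Williams' test.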

[18] = biological target: T4, Free fatty acid receptor 2 (Homo sapiens, UniProt O15552); test: Agonist activity at human GPR43 expressed in 293 cells assessed as cAMP accumulation after 30 mins by Alphascreen method; format: functional, cell-based, HEK293
T4 sequence (O15552 whole entry): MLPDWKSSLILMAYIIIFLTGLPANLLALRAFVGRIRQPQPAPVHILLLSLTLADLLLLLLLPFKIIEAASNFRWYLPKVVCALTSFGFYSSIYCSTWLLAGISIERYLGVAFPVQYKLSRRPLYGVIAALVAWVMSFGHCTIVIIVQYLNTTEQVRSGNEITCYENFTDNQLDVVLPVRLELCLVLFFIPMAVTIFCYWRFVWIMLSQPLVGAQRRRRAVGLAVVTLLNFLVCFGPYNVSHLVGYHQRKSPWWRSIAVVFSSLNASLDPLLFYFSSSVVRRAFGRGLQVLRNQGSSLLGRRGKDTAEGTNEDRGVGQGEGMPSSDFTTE

[19] = Terminal half life in fasted Crl:CD(SD) rat at 3 mg/kg, po; format: ADME, organism-based; parameters: dose 3 mg/kg, route oral; settings: in vivo, read-out: t1/2lambda (converted); procedure, shortened: as §2
[20] = AUC (0 to 24 hrs) in fasted dog at 1 mg/kg, po; format: ADME, organism-based, Canis lupus familiaris; parameters: time < 24 hr, dose 1 mg/kg, route oral; settings: plasma; procedure, shortened: as §1
[21] = Tmax in fasted Crl:CD(SD) rat at 3 mg/kg, po; format: ADME, organism-based; parameters: dose 3 mg/kg, route oral; settings: in vivo; procedure, shortened: as §2
[22] = Terminal half life in fasted dog at 0.5 mg/kg, iv; format: ADME, organism-based, Canis lupus familiaris; parameters: dose 0.5 mg/kg, route intravenous; settings: in vivo, read-out: t1/2lambda (converted); procedure, shortened: as §1
[23] = Volume of distribution at steady state in fasted dog at 0.5 mg/kg, iv; format: ADME, organism-based, Canis lupus familiaris; parameters: dose 0.5 mg/kg, route intravenous; settings: in vivo, read-out: Vdss; procedure, shortened: as §1
[24] = Clearance in fasted dog at 0.5 mg/kg, iv; format: ADME, organism-based, Canis lupus familiaris; parameters: dose 0.5 mg/kg, route intravenous; settings: in vivo; procedure, shortened: as §1
Rattus norvegicus [25] = test: Antidiabetic activity in Wistar fatty rat assessed as reduction in blood glucose excursion at 0.3 to 3 mg/kg, po administered 1 hr prior glucose challenge as single dose by OGTT; format: functional, organism-based; procedure, shortened: as §3
Rattus norvegicus [26] = test: Antidiabetic activity in po dosed Wistar fatty rat assessed as reduction in blood glucose excursion at administered 1 hr prior glucose challenge as single dose by OGTT; format: functional; settings: read-out: MED; procedure, shortened: as §3

Chain of Free fatty acid receptor 1 (Rattus norvegicus, UniProt Q8K3T4) (Q8K3T4 whole entry): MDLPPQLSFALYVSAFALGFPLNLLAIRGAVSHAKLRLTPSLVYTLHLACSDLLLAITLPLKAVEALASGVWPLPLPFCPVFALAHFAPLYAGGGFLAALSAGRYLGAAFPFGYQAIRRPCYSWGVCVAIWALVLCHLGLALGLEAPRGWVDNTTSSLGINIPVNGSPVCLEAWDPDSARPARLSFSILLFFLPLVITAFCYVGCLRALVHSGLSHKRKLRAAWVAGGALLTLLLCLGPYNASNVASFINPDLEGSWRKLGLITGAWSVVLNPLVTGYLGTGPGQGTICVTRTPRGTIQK
T1 sequence (O14842 whole entry): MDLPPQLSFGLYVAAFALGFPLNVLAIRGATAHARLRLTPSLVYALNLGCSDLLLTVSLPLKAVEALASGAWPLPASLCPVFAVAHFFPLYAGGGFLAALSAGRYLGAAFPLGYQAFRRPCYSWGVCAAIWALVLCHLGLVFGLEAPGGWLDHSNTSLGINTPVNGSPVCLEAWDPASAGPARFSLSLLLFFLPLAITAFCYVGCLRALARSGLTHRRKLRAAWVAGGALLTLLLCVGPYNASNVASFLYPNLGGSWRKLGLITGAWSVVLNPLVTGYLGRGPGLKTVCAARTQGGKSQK

`Cc1cccc(C)c1-c1cccc(COc2ccc3c(c2)CCC3CC(=O)O)c1` (centres undefined) gave a pKi [1] of 6.28, a pEC50 [2] of 7.55 and a pKi [3] of 6.68.

In the case of `Cc1cc(OCCCS(C)(=O)=O)cc(C)c1-c1cccc(COc2ccc3c(c2)OC[C@H]3CC(=O)O)c1.O`, the half-life [4] was 450 min, the pEC50 [5] was less than 5.00 and the Vd [6] was 0.208 L/kg. It also gave a pKi [1] of 6.85, a bioavailability [7] of 92.4% and a Tmax [8] of 2 h. For the same molecule, the pEC50 [9] was less than 5.00, the Cmax [10] was 3290 ng/mL and the Activity (Rattus norvegicus [11]) was “Active”. For the same molecule, the Cmax [12] was 5770 ng/mL, the AUC(0-t) at 24 h [13] was 65000 ng·h/mL and the clearance [14] was 0.569 mL/min/kg. The half-life [15] was 282 min, the bioavailability [16] was 76% and the minimal effective dose (Rattus norvegicus [17]) was 1 mg/kg. It also gave a pEC50 [18] of less than 5.00, a half-life [19] of 246 min and an AUC(0-t) at 24 h [20] of 29400 ng·h/mL. The Tmax [21] was 1 h, the half-life [22] was 354 min and the Vd [23] was 0.225 L/kg. For the same molecule, the clearance [24] was 0.496 mL/min/kg, the Activity (Rattus norvegicus [25]) was “Active” and the minimal effective dose (Rattus norvegicus [26]) was 1 mg/kg.

`Cc1cccc(C)c1-c1cccc(COc2ccc3c(CC(=O)O)coc3c2)c1` gave a pKi [1] of less than 5.00, a pEC50 [2] of 5.77 and a pKi [3] of less than 5.00.

`Cc1cccc(C)c1-c1cccc(COc2ccc3c(c2)CCCCC3CC(=O)O)c1` (centres undefined) gave a pKi [1] of less than 5.00, a pEC50 [2] of 6.27 and a pKi [3] of 5.62.

Work on `Cc1cccc(C)c1-c1cccc(COc2ccc3c(c2)CCCC3CC(=O)O)c1` (centres undefined) yielded a pKi [1] of 5.43, a pEC50 [2] of 7.64 and a pKi [3] of 7.23.

With `Cc1cccc(C)c1-c1cccc(COc2ccc3c(c2)OCC3CC(=O)O)c1` (centres undefined) the pKi [1] was 5.96, the pEC50 [2] was 7.66 and the pKi [3] was 6.77.

Molecule `Cc1cccc(C)c1-c1cccc(COc2ccc3c(c2)OCCC(C(=O)O)C3)c1` (centres undefined) has a pKi [1] of less than 5.00, a pEC50 [2] of 7.31 and a pKi [3] of 6.57.

In the case of `Cc1cc(OCCCS(C)(=O)=O)cc(C)c1-c1cccc(COc2ccc3c(c2)OC[C@@H]3CC(=O)O)c1`, the pKi [1] was 5.80.

For `Cc1cccc(C)c1-c1cccc(COc2ccc(CCC(=O)O)c(F)c2)c1`, the pKi [1] was 7.27.
